In the library only some 3.7% were active in any assay of this set; here they are far more common.
KCNK3 block = human KCNK3 channel inhibition, primary screen; O14649; AID 602410; CHO-KCNK3 thallium flux, FluxOR fluorescence; stronger effect = lower value; 340,000 compounds, 0.84% hits; B-score at 10 µM;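 active = B-score under library mean minus 4 SD, starting fluorescence ratio at most library mean plus 5 SD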;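 also: more negative B-score means stronger inhibition of thallium flux through KCNK3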
KCNQ1 inh = human KCNQ1 channel inhibition | P51787 | CHO-K1 KCNQ1, FluxOR thallium flux fluorescence; stronger effect = higher value | B-score at 10 µM | 310,000 compounds, 1.3% hits;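 active = compounds whose thallium flux B-score, printed positive for inhibition, exceeds three library SD while starting fluorescence stays within three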;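 also: channel opened by potassium depolarization with thallium stimulus after 20 min compound exposure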
Target sequence (P51787 whole entry, looked up): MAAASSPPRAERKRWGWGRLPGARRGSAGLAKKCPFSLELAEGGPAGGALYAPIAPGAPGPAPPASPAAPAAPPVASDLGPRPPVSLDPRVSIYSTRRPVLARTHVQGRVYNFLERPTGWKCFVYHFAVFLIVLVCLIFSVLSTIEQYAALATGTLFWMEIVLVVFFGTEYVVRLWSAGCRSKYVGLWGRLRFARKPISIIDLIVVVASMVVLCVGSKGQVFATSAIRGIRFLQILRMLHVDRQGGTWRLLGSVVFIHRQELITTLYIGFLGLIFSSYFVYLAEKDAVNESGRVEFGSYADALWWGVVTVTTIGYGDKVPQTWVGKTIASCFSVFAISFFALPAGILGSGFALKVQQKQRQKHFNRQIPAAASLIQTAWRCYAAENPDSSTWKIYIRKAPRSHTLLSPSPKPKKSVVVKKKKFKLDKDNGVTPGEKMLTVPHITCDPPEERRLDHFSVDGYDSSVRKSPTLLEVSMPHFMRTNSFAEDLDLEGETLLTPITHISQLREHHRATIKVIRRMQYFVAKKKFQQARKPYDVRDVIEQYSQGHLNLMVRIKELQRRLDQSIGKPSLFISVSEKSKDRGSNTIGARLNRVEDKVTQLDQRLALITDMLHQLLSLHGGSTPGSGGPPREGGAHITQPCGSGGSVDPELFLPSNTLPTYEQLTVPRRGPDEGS
Kir21 inh = Kir2.1 (mouse) channel inhibition. HEK293-Kir2.1, FluxOR thallium flux fluorescence; stronger effect = lower value. B-score at 10 µM. 310,000 compounds, 0.85% hits;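 active = fluorescence ratio B-score at or below minus 3 SD of library scores, with starting-brightness B-score within 2 SD, cut at about -4.2 in these data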;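 also: channel flux triggered by added potassium and thallium sulfate stimulus; B-score of peak minus minimum fluorescence over baseline after thallium stimulus; more negative B-score means stronger Kir2.1 block with less thallium influx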
KCNQ1 pot = potentiates or activates the human KCNQ1 potassium channel | B-score at 10 µM | 310,000 compounds, 0.35% hits | CHO-K1 KCNQ1, thallium flux FluxOR fluorescence; stronger effect = higher value | P51787;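 active = fluorescence ratio B-score, a plate-corrected score, at least three library SD, with initial intensity B-score within 5 SD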
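Schedule – 37 °C overnight plating, 90-min dark dye load, 20-min compound pretreatment · System – stable KCNQ1 CHO-K1 line · Probe or stimulus – thallium- and potassium-containing depolarizing buffer · Measured by – kinetic FluxOR fluorescence, 10 s baseline plus 110 s post-stimulus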
KCNK9 inh = human KCNK9 channel inhibition; Q9NPC2; HEK293 KCNK9, FluxOR thallium flux fluorescence; stronger effect = lower value; B-score at 10 µM; 310,000 compounds, 1.2% hits; AID 488922;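 active = ratio B-score over 3 SD below the library mean, with starting fluorescence within 5 SD of its mean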;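 also: negative B-score means less thallium flux so channel inhibition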
hERG rescue = hERG (human) protection from proarrhythmic block; 310,000 compounds, 0.51% hits; AID 1511; CHO-hERG, FluxOR thallium flux, dofetilide IC70 present; activation (rescue from dofetilide block), less the hit threshold, % at 10 µM;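 active = activation above the mean of controls blocked by dofetilide plus 5 SD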;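 also: thallium influx through hERG after potassium depolarization seen as dye fluorescence rise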
The depositor's hits bear a star.

`O=C(c1ccc2c(c1)OCO2)C1CCCN(Cc2ccc(OC(F)F)cc2)C1` (stereo not given) gave KCNK3 block inactive, KCNQ1 inh inactive, Kir21 inh -10*, KCNQ1 pot inactive, KCNK9 inh inactive and hERG rescue -13.
CC(NC(=O)NC12CC3CC(CC(C3)C1)C2)c1ccc2c(c1)OCO2 (stereo not given) was read as KCNK3 block inactive, KCNQ1 inh inactive, Kir21 inh -1.1, KCNQ1 pot inactive, KCNK9 inh inactive and hERG rescue -17.
For CC(=N/O)/C(C)=N\NC(=O)c1ccccn1 the results were KCNK3 block inactive, KCNQ1 inh 8*, Kir21 inh -2.3, KCNQ1 pot inactive, KCNK9 inh inactive and hERG rescue -16.
`CCOC(=O)c1cnc2c(C)cccc2c1NCCc1ccc(OC)c(OC)c1` gave KCNK3 block inactive, KCNQ1 inh inactive, Kir21 inh -7.6*, KCNQ1 pot inactive, KCNK9 inh inactive and hERG rescue -13.
`COc1ccc(CCN2CCC(Nc3nc4ccccc4n3Cc3ccc(F)cc3)CC2)cc1` gave KCNK3 block inactive, KCNQ1 inh inactive, Kir21 inh -6.8*, KCNQ1 pot inactive and KCNK9 inh inactive.
`COc1ccc(-c2nnc(SCc3ccccn3)n2C)cc1` gave KCNK3 block inactive, KCNQ1 inh inactive, Kir21 inh 0.04, KCNQ1 pot inactive, KCNK9 inh inactive and hERG rescue -9.
Screening O=C(O)c1cccc(-n2sc3ccccc3c2=O)c1 returned KCNK3 block inactive.
`CCc1cc(-c2n[nH]c(=S)n2C(C)c2ccccc2)cs1` (stereo not given) gave KCNK3 block inactive, KCNQ1 inh inactive, Kir21 inh -7.8*, KCNQ1 pot inactive, KCNK9 inh inactive and hERG rescue -7.
`COc1ccc2ccccc2c1CNC(C)CCc1ccccc1` (stereo not given) gave KCNK3 block inactive, KCNQ1 inh inactive, Kir21 inh -7.7*, KCNQ1 pot inactive, KCNK9 inh inactive and hERG rescue -8.
Screening OCCN1CCN(CCCN2c3ccccc3Sc3ccc(C(F)(F)F)cc32)CC1 returned KCNK3 block inactive, KCNQ1 inh inactive, Kir21 inh -7.1*, KCNQ1 pot inactive, KCNK9 inh inactive and hERG rescue -22.
For COc1ccc(NC(=S)N(CCCN2CCOCC2)C(C)c2cc3ccccc3o2)cc1 (stereo not given) the results were KCNK3 block inactive, KCNQ1 inh inactive, Kir21 inh 0.32, KCNQ1 pot inactive, KCNK9 inh inactive and hERG rescue -12.
Screening C=CCN1C(=O)/C(=C/c2ccc(OC(C)=O)c(OCC)c2[N+](=O)[O-])SC1=S returned KCNK3 block inactive, KCNQ1 inh 12*, Kir21 inh -0.68, KCNQ1 pot inactive, KCNK9 inh inactive and hERG rescue -39.
Screening C[C@H](CO)N1C[C@H](C)[C@@H](CN(C)C(=O)Nc2ccc(C(F)(F)F)cc2)Oc2c(NC(=O)CCC(F)(F)F)cccc2C1=O returned KCNK3 block inactive.
For O=C(NC1CCN(Cc2ccccc2)C1)c1cc(COc2ccc(F)cc2F)on1 (stereo not given) the results were KCNK3 block inactive, KCNQ1 inh inactive, Kir21 inh -4.4*, KCNQ1 pot inactive, KCNK9 inh inactive and hERG rescue -10.
O=C(COC(=O)c1cccc(F)c1)Nc1ccc(Cl)cn1 was read as KCNK3 block inactive.
Screening CCc1ccccc1NC(=S)N=Nc1c(O)n(C)c2ccc(S(=O)(=O)N3CCOCC3)cc12 returned KCNK3 block inactive, KCNQ1 inh inactive, Kir21 inh -0.25, KCNQ1 pot inactive, KCNK9 inh inactive and hERG rescue -2.
Clc1ccc(CNc2ncnc3[nH]ncc23)c(Cl)c1 was read as KCNK3 block inactive.
Cc1cccc(C(=O)NNC(=S)NC(=O)c2ccccc2)c1 was read as KCNK3 block inactive, KCNQ1 inh inactive, Kir21 inh 1.3, KCNQ1 pot 23*, KCNK9 inh inactive and hERG rescue -1.
Screening CCNC(=S)NNC(=O)c1ccccn1 returned KCNK3 block inactive, KCNQ1 inh inactive, Kir21 inh 0.66, KCNQ1 pot inactive, KCNK9 inh inactive and hERG rescue -9.
CCc1c(O)nc(SCC(=O)Nc2ccc(OC)cc2)n(C2CCCCC2)c1=O was read as KCNK3 block inactive, KCNQ1 inh inactive, Kir21 inh 1.2, KCNQ1 pot inactive, KCNK9 inh inactive and hERG rescue -16.
`Cc1nc(Sc2nnnn2-c2ccccc2)c(C#N)c(C)c1C` gave KCNK3 block inactive, KCNQ1 inh inactive, Kir21 inh -4.9*, KCNQ1 pot inactive, KCNK9 inh inactive and hERG rescue -10.
CC(C)=CCc1c(O)cc2c(=O)c3ccc(O)cc3oc2c1O was read as KCNK3 block inactive, KCNQ1 inh inactive, Kir21 inh 0.22, KCNQ1 pot inactive, KCNK9 inh -12* and hERG rescue -11.
`Cc1cc(C)c(OCC(=O)Nc2cccc(NC(=O)c3ccco3)c2)c(Br)c1` gave KCNK3 block inactive, KCNQ1 inh inactive, Kir21 inh -0.15, KCNQ1 pot inactive, KCNK9 inh -7.9* and hERG rescue -10.
`CC(=O)Nc1cccc(C(=O)/C=C/c2ccc(Br)cc2)c1` gave KCNK3 block inactive, KCNQ1 inh inactive, Kir21 inh -6*, KCNQ1 pot inactive, KCNK9 inh inactive and hERG rescue -17.
`Cc1ccccc1N(C=O)c1ccccc1C` gave KCNK3 block inactive.
`O=[N+]([O-])c1cccc(-c2ccc(SCc3cccnc3)nn2)c1` gave KCNK3 block inactive, KCNQ1 inh 6*, Kir21 inh 1.1, KCNQ1 pot inactive, KCNK9 inh inactive and hERG rescue -8.
`O=C(Nc1cccc2c1[nH]c1ccccc12)C(F)(F)F` gave KCNK3 block inactive, KCNQ1 inh 6*, Kir21 inh 2.6, KCNQ1 pot inactive, KCNK9 inh inactive and hERG rescue -3.
For CCOC(=O)c1c(NC(C)=O)sc2c1CCC(C=O)=C2Sc1ccccc1 the results were KCNK3 block inactive, KCNQ1 inh inactive, Kir21 inh -1.2, KCNQ1 pot inactive, KCNK9 inh -6.9* and hERG rescue -16.
